Assay results reported in BindingDB's records for doi:10.1016/j.bmc.2012.05.040 (Imperial College, 2012).

Legend:
[1] = target: Phosphatidylinositol 3,4,5-trisphosphate 3-phosphatase and dual-specificity protein phosphatase PTEN (Homo sapiens, UniProt P60484); test: Inhibition of human PTEN using 3-O-Methylfluorescein phosphate as substrate incubated for 10 mins prior to substrate addition by fluorometry
Procedure, shortened: (§1)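 OMFP phosphatase assay, 20 °C, in 100 mM Tris pH 7.4 with 2 mM DTT. OMFP is taken from a 20 mM DMSO stock and diluted in 1% DMSO. It is used near each enzyme's KM, which is determined beforehand. Enzyme and arylstibonate are preincubated 10 min at RT, then OMFP is added. OMF release is read by fluorescence (ex 485, em 525 nm). Dose-response curves give IC50.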

[2] = target: Dual specificity protein phosphatase 3 (Homo sapiens, UniProt P51452); test: Inhibition of human recombinant His-tagged VHR using 3-O-Methylfluorescein phosphate as substrate incubated for 10 mins prior to substrate addition by fluorometry; procedure, shortened: as §1
Sequence of Dual specificity protein phosphatase 3 (P51452 whole entry): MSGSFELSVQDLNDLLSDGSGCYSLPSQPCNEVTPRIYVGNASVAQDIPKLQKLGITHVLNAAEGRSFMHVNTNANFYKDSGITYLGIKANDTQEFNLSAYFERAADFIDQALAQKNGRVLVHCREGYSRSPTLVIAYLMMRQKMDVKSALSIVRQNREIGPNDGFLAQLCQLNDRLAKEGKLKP

[3] = target: T1, Tyrosine-protein phosphatase non-receptor type 1 (Homo sapiens, UniProt P18031); test: Inhibition of PTP1B using 3-O-Methylfluorescein phosphate as substrate incubated for 10 mins prior to substrate addition by fluorometry; procedure, shortened: as §1
T1 sequence (P18031 whole entry): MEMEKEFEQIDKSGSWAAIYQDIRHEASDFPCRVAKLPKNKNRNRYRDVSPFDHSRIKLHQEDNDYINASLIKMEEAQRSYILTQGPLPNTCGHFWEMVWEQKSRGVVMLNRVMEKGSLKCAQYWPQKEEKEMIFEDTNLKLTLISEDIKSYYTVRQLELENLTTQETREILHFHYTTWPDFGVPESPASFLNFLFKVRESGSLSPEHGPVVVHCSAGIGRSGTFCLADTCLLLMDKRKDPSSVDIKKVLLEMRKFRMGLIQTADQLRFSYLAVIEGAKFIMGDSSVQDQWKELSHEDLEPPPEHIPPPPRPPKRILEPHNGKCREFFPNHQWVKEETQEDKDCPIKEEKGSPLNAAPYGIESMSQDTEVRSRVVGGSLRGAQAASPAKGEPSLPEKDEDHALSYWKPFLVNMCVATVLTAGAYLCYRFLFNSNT

[4] = target: T2, M-phase inducer phosphatase 1 (Homo sapiens, UniProt P30304); test: Inhibition of N-terminal His-tagged Cdc25a catalytic domain expressed in Escherichia coli BL21(DE3) using 3-O-Methylfluorescein phosphate as substrate incubated for 10 mins prior to substrate addition by fluorometry; procedure, shortened: as §1
T2 sequence (P30304 whole entry): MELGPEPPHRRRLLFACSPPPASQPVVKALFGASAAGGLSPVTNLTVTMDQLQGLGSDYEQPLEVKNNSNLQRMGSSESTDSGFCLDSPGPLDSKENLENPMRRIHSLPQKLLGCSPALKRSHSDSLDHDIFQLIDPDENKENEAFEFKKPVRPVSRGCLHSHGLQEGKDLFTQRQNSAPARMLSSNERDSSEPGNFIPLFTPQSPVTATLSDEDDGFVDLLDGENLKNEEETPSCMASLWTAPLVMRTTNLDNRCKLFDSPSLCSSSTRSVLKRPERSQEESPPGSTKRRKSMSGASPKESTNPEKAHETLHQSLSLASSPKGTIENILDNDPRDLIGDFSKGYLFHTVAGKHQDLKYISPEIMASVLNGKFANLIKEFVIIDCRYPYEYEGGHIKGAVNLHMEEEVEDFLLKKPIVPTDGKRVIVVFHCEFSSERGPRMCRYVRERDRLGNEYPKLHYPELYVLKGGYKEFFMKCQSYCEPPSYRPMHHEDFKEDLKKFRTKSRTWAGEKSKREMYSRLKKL

[5] = target: T3, M-phase inducer phosphatase 2 (Homo sapiens, UniProt P30305); test: Inhibition of N-terminal His-tagged Cdc25b catalytic domain expressed in Escherichia coli BL21(DE3) using 3-O-Methylfluorescein phosphate as substrate incubated for 10 mins prior to substrate addition by fluorometry; procedure, shortened: as §1
T3 sequence (P30305 whole entry): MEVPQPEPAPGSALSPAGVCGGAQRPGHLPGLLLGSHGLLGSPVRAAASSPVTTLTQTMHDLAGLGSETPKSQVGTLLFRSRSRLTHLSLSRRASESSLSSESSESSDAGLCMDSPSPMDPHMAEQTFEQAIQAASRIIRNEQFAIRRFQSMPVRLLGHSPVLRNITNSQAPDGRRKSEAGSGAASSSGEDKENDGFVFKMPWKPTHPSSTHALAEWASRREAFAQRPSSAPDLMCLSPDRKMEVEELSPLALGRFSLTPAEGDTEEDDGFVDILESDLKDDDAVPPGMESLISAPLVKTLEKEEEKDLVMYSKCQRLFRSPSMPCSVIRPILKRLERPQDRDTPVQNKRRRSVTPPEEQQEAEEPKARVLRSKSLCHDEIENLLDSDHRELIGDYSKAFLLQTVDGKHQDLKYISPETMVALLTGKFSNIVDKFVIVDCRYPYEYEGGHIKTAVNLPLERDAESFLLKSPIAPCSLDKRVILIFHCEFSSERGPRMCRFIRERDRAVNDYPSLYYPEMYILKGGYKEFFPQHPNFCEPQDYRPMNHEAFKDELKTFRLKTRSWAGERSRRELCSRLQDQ

[6] = target: T4, Phosphatidylglycerophosphatase and protein-tyrosine phosphatase 1 (Homo sapiens, UniProt Q8WUK0); test: Inhibition of PTPMT1 using 3-O-Methylfluorescein phosphate as substrate incubated for 10 mins prior to substrate addition by fluorometry; procedure, shortened: as §1
T4 sequence (Q8WUK0 whole entry): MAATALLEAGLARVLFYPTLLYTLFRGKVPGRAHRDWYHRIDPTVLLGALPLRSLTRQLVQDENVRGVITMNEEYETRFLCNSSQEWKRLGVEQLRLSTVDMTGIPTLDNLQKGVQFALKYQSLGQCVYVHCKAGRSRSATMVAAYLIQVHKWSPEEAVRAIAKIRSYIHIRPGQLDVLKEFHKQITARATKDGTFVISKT

[7] = target: T5, M-phase inducer phosphatase 3 (Homo sapiens, UniProt P30307); test: Inhibition of N-terminal His-tagged Cdc25c catalytic domain expressed in Escherichia coli BL21(DE3) using 3-O-Methylfluorescein phosphate as substrate incubated for 10 mins prior to substrate addition by fluorometry; procedure, shortened: as §1
T5 sequence (P30307 whole entry): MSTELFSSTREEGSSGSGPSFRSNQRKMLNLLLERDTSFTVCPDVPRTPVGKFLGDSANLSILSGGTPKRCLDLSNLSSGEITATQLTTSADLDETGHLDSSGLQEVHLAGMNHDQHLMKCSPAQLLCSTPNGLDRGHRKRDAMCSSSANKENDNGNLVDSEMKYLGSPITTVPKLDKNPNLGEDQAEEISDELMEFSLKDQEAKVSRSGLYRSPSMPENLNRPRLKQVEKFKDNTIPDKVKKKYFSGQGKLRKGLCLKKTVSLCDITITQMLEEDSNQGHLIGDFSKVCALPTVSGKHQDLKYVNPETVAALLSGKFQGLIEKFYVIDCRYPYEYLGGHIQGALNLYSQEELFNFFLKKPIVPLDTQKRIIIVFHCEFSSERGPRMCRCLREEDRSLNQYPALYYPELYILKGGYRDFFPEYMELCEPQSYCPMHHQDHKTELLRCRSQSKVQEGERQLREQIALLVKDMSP

[8] = target: T3, M-phase inducer phosphatase 2; test: Inhibition of N-terminal His-tagged Cdc25b catalytic domain expressed in Escherichia coli BL21(DE3) using 3-O-Methylfluorescein phosphate as substrate by secondary plot analysis
Procedure, shortened: (§2)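 Steady-state kinetics of the Cdc25a and Cdc25b catalytic domains with varying OMFP and several arylstibonate concentrations. Run at 20 °C in 100 mM Tris pH 7.4 with 2 mM DTT, after a 10 min RT enzyme–inhibitor preincubation. Fluorescence read at ex 485/em 525 nm. Michaelis–Menten plots give apparent Km and Vmax; secondary plots give Ki.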

[9] = target: T6, Receptor-type tyrosine-protein phosphatase beta (Homo sapiens, UniProt P23467); test: Inhibition of PTP-beta receptor using 3-O-Methylfluorescein phosphate as substrate incubated for 10 mins prior to substrate addition by fluorometry; procedure, shortened: as §1
T6 sequence (P23467 whole entry, the tested form may be a part): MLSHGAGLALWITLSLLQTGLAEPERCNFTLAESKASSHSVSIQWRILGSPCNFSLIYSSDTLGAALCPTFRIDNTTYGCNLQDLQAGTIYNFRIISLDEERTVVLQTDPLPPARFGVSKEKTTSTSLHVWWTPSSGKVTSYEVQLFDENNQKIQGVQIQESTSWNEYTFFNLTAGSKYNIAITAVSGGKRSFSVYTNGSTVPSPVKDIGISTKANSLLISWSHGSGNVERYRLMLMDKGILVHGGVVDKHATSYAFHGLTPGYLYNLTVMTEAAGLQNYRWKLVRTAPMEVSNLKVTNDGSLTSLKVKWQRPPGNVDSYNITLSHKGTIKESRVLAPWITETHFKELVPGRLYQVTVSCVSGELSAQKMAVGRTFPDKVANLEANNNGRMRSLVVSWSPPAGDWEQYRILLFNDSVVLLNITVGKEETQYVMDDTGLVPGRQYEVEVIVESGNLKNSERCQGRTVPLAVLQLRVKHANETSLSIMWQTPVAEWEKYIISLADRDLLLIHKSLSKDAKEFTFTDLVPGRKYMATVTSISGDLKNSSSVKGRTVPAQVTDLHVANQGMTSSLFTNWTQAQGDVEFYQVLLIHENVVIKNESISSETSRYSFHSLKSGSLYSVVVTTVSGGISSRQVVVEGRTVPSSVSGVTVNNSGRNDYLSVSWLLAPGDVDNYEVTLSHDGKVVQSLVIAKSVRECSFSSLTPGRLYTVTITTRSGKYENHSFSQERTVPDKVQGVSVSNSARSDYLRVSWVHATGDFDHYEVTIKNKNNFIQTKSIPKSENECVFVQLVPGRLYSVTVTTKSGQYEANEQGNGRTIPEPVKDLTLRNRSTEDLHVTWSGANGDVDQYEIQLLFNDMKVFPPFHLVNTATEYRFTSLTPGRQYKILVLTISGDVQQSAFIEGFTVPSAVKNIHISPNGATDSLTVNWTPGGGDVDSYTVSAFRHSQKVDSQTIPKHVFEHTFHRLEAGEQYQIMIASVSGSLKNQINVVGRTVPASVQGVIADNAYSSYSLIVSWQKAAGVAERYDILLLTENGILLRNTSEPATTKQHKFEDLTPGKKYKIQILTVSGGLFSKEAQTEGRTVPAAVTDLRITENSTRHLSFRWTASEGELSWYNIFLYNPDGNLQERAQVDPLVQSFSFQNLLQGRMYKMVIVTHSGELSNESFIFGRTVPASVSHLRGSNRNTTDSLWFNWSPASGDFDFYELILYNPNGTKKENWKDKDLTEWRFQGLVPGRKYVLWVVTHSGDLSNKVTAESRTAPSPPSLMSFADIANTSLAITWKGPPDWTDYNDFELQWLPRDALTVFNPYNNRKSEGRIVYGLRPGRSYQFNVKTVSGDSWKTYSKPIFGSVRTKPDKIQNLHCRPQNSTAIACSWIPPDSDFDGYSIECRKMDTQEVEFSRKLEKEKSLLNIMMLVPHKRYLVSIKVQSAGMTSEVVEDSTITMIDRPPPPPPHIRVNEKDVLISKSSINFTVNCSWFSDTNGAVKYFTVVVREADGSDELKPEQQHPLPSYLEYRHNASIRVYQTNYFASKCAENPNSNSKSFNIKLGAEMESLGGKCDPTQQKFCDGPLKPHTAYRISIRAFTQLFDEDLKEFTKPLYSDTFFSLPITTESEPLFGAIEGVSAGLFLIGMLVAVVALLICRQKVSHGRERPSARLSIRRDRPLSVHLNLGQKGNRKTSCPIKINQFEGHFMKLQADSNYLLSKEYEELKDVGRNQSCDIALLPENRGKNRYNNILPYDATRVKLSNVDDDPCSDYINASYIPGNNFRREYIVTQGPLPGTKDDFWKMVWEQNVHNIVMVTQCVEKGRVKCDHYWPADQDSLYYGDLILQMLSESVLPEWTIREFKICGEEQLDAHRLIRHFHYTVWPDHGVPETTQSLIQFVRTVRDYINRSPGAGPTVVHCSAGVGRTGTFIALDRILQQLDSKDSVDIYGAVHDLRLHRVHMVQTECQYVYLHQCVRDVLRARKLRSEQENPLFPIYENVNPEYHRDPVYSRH

[10] = target: T2, M-phase inducer phosphatase 1; test: Inhibition of N-terminal His-tagged Cdc25a catalytic domain expressed in Escherichia coli BL21(DE3) using 3-O-Methylfluorescein phosphate as substrate by secondary plot analysis; procedure, shortened: as §2
[11] = target: T7, Dual specificity protein phosphatase 6 (Homo sapiens, UniProt Q16828); test: Inhibition of MKP3 using 3-O-Methylfluorescein phosphate as substrate incubated for 10 mins prior to substrate addition by fluorometry; procedure, shortened: as §1
T7 sequence (Q16828 whole entry): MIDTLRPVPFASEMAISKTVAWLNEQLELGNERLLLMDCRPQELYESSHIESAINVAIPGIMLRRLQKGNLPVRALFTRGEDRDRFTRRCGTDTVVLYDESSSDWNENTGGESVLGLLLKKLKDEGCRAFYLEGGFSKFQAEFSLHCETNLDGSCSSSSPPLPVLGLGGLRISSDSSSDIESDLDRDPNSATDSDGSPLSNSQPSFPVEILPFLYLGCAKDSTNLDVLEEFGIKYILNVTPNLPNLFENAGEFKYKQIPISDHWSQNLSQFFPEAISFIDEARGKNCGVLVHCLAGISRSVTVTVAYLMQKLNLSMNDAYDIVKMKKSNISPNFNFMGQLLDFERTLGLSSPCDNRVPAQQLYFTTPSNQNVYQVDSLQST

[12] = target: T6, Receptor-type tyrosine-protein phosphatase beta; test: Inhibition of PTP-beta receptor using […] as substrate by colorimetric analysis

Sequence of Phosphatidylinositol 3,4,5-trisphosphate 3-phosphatase and dual-specificity protein phosphatase PTEN (P60484 whole entry): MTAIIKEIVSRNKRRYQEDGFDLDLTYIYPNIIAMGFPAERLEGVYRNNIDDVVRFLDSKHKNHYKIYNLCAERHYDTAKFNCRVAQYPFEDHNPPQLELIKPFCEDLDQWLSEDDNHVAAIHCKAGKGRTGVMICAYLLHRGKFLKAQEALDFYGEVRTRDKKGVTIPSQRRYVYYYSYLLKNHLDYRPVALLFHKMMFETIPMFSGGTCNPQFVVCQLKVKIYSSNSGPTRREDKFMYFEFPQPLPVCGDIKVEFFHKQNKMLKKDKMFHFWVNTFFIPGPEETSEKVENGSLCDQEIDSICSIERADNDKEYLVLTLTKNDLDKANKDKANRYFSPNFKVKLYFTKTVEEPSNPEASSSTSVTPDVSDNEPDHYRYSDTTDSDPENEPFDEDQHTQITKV

O=C(O)CCc1ccc[c]([Sb](=[O])([OH])[OH])c1
IC50 [1]: 8.87 µM | IC50 [2]: > 100 µM | IC50 [3]: > 100 µM | IC50 [4]: 3.15 µM | IC50 [5]: 5.67 µM | IC50 [6]: 13.4 µM | IC50 [7]: > 100 µM | Ki [8]: 4.7 µM | IC50 [9]: 1.62 µM | Ki [10]: 1.7 µM | IC50 [11]: > 100 µM | IC50 [12]: 0.1 µM

O=C(O)/C=C/c1ccc[c]([Sb](=[O])([OH])[OH])c1 [(2E)-3-{3-[dihydroxy(oxo)--stibanyl]phenyl}prop-2-enoic acid]
IC50 [1]: 10 µM | IC50 [2]: > 10 µM | IC50 [3]: 7.93 µM | IC50 [4]: 0.11 µM | IC50 [5]: 0.6 µM | IC50 [6]: 1.62 µM | IC50 [7]: > 10 µM | Ki [8]: 0.369 µM | IC50 [9]: 0.77 µM | Ki [10]: 0.072 µM | IC50 [11]: > 10 µM | IC50 [12]: 0.1 µM
